Reference: ChEMBL document CHEMBL5712908, “A genome-wide RNAi screen reveals essential therapeutic targets of breast cancer stem cells” (2019)
Calls of active or inactive are those of the source. No cut-off for these calls is given here.

Legend:
SUM-159-PT [1] = assay: Anticancer activity against human SUM159 cells assessed as decrease in primary tumor sphere formation incubated for 72 hrs by Extreme limiting dilution analysis; assay type: functional, cell-based
Method in brief: (§1)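 Cells drug-treated in adherent culture for 72 h, then plated as single cells in ultra-low attachment 96-well plates in serum-free mammary epithelium basal medium. Plating at 25/10/5/3/2/1 cells per well, 18–36 wells per condition. Wells with ≥1 sphere after 10 days scored positive. Secondary spheres were made by dissociating primary spheres. Frequency by ELDA; n = 4; pairwise chi-square test.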

SUM-159-PT [2] = assay: Anticancer activity against human SUM159 cells assessed as decrease in secondary tumor sphere formation incubated for 72 hrs by Extreme limiting dilution analysis; assay type: functional, cell-based; method in brief: as §1
[3] = Antitumor activity against human S68 cells assessed as K-score by measuring ALDHbr cells by LSR2 cytometer; assay type: functional
Method in brief: (§2)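 Cell lines exposed for 72 h in adherent culture to a range of concentrations centred on the MTS-derived IC50. ALDHbr proportion measured by ALDEFLUOR flow cytometry (LSR2). K-score is the linear regression coefficient, on log10-transformed doses, between the untreated condition and the dose predicted to give a 50% decrease or increase in ALDHbr proportion versus control.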

[4] = Antitumor activity against human BrCa-MZ-01 cells assessed as K-score by measuring ALDHbr cells by LSR2 cytometer; assay type: functional; method in brief: as §2
SUM-159-PT [5] = assay: Antitumor activity against human SUM159 cells assessed as K-score by measuring ALDHbr cells by LSR2 cytometer; assay type: functional; method in brief: as §2
SUM149PT = assay: Antitumor activity against human SUM149 cells assessed as K-score by measuring ALDHbr cells by LSR2 cytometer; assay type: functional; method in brief: as §2
MDA-MB-436 = assay: Antitumor activity against human MDA-MB-436 cells assessed as K-score by measuring ALDHbr cells by LSR2 cytometer; assay type: functional; method in brief: as §2
SUM-159-PT [6] = assay: Synergistic anticancer activity against human SUM159 cells assessed as decrease in primary tumor sphere formation at 62 nM incubated for 72 hrs in presence of JQ1 by Extreme limiting dilution analysis; assay type: functional
Method in brief: (§3)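 72 h adherent pretreatment (Sal/JQ1 62 nM/62 nM; docetaxel added at 2 nM where used), then single cells plated in ultra-low attachment 96-well plates in serum-free mammary epithelium basal medium at 25/10/5/3/2/1 cells/well (18–36 wells/condition). Wells with ≥1 sphere after 10 days scored positive; sphere-forming frequency by ELDA. Secondary spheres from dissociated primary spheres. n = 4; pairwise chi-square.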

SUM-159-PT [7] = assay: Synergistic anticancer activity against human SUM159 cells assessed as decrease in secondary tumor sphere formation at 62 nM incubated for 72 hrs in presence of JQ1 by Extreme limiting dilution analysis; assay type: functional; method in brief: as §3
SUM-159-PT [8] = assay: Induction of apoptosis in human SUM159 cells expressing ALDHbr upto 5 uM incubated for 72 hrs by ALDEFLUOR/YO-PRO-3/ Hoechst 33342 staining based high content imaging microscopic analysis; assay type: functional, cell-based
Method in brief: (§4)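 SUM159 at 3,000 cells/well on collagen plates, dosed at 6, 24 and 48 h post-seeding; 0.1% DMSO negative control, cisplatin positive control. At 72 h stained 30 min at 37°C with ALDEFLUOR, YO-PRO-3 and Hoechst 33342, then imaged ice-cold. YO-PRO-3-positive nuclei (above untreated signal) counted over total cells, per ALDHbr/ALDH- subpopulation; n = 6.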

SUM-159-PT [9] = assay: Induction of apoptosis in human SUM159 cells expressing ALDH upto 5 uM incubated for 72 hrs by ALDEFLUOR/YO-PRO-3/ Hoechst 33342 staining based high content imaging microscopic analysis; assay type: functional, cell-based; method in brief: as §4
SUM-159-PT [10] = assay: Anticancer activity against human SUM159 cells assessed as effect on RFP+/BFP+ cell ratio upto 5 uM after 72 hrs by […]; assay type: functional, cell-based
SUM-159-PT [11] = assay: Anticancer activity against human SUM159 cells expressing BFP assessed as reduction in ALDHbr cell at 5 to 500 nM by LSR2 cytometer analysis; assay type: functional, cell-based; conditions: dose 5-500 nM
SUM-159-PT [12] = assay: Anticancer activity against human SUM159 cells expressing BFP assessed as reduction in ALDHbr cell at 50 nM by LSR2 cytometer analysis; assay type: functional
SUM-159-PT [13] = assay: Synergistic anticancer activity against human SUM159 cells expressing BFP assessed as reduction in ALDHbr cell 50 nM in presence of JQ1 by LSR2 cytometer analysis; assay type: functional
Breast cancer cell line [14] = assay: Antitumor activity against human CRCM434 negative breast cancer cells orthotopically xenografted in NSG mouse model of PDX assessed as reduction in tumor volume at 3 mg/kg, ip daily for 14 days; assay type: functional, organism-based; conditions: time 14.0 day
Method in brief: (§5)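 Chemo-naïve triple-negative PDX cells injected at 100,000 per fat pad, two fat pads per NSG mouse. At ~80 mm³ tumours, mice received i.p. 3 mg/kg daily for 14 days or 50 mg/kg 5 of 7 days for 2 weeks; placebo was DMSO/HPCD 10% (1:9). Five mice (10 tumours) per group. Tumour growth monitored; after 2 weeks tumours dissociated, mouse cells excluded via anti-H2Kd, ALDHbr measured by ALDEFLUOR flow cytometry and normalised to vehicle.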

Breast cancer cell line [15] = assay: Antitumor activity against human CRCM404 negative breast cancer cells orthotopically xenografted in NSG mouse model of PDX assessed as reduction in tumor volume at 3 mg/kg, ip daily for 14 days; assay type: functional, organism-based; conditions: time 14.0 day; method in brief: as §5
Breast cancer cell line [16] = assay: Antitumor activity against human CRCM494 negative breast cancer cells orthotopically xenografted in NSG mouse model of PDX assessed as reduction in tumor volume at 3 mg/kg, ip daily for 14 days; assay type: functional, organism-based; conditions: time 14.0 day; method in brief: as §5
Breast cancer cell line [17] = assay: Antitumor activity against human CRCM434 negative breast cancer cells orthotopically xenografted in NSG mouse model of PDX assessed as reduction ALDHbr cells at 3 mg/kg, ip daily for 14 days by LSR2 cytometer analysis; assay type: functional, organism-based; conditions: time 14.0 day; method in brief: as §5
Breast cancer cell line [18] = assay: Antitumor activity against human CRCM404 negative breast cancer cells orthotopically xenografted in NSG mouse model of PDX assessed as reduction ALDHbr cells at 3 mg/kg, ip daily for 14 days by LSR2 cytometer analysis; assay type: functional, organism-based; conditions: time 14.0 day; method in brief: as §5
Breast cancer cell line [19] = assay: Antitumor activity against human CRCM494 negative breast cancer cells orthotopically xenografted in NSG mouse model of PDX assessed as reduction ALDHbr cells at 3 mg/kg, ip daily for 14 days by LSR2 cytometer analysis; assay type: functional, organism-based; conditions: time 14.0 day; method in brief: as §5
Breast cancer cell line [20] = assay: Synergistic antitumor activity against human CRCM434 negative breast cancer cells orthotopically xenografted in NSG mouse model of PDX assessed as reduction ALDHbr cells at 3 mg/kg, ip daily for 14 days cotreated with JQ1 by LSR2 cytometer analysis; assay type: functional; conditions: time 14 day
Breast cancer cell line [21] = assay: Synergistic antitumor activity against human CRCM404 negative breast cancer cells orthotopically xenografted in NSG mouse model of PDX assessed as reduction ALDHbr cells at 3 mg/kg, ip daily for 14 days cotreated with JQ1 by LSR2 cytometer analysis; assay type: functional; conditions: time 14 day
Breast cancer cell line [22] = assay: Synergistic antitumor activity against human CRCM494 negative breast cancer cells orthotopically xenografted in NSG mouse model of PDX assessed as reduction ALDHbr cells at 3 mg/kg, ip daily for 14 days cotreated with JQ1 by LSR2 cytometer analysis; assay type: functional; conditions: time 14 day
Breast cancer cell line [23] = assay: Antitumor activity against human reimplanted CRCM434 negative breast cancer cells orthotopically xenografted in NSG mouse model of PDX assessed as reduction tumor volume at 3 mg/kg, ip daily for 14 days by limiting dilation analysis; assay type: functional, organism-based; conditions: time 14.0 day
Method in brief: (§6)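 After 2 weeks of i.p. treatment (3 mg/kg daily or 50 mg/kg 5 of 7 days), dissociated PDX tumour cells reimplanted into secondary NSG mice at 50, 500 or 5,000 cells. A mouse counted as tumour-bearing once a tumour reached 10 mm. bCSC frequency per 10,000 cells estimated by ELDA; pairwise chi-square test.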

Breast cancer cell line [24] = assay: Antitumor activity against human reimplanted CRCM404 negative breast cancer cells orthotopically xenografted in NSG mouse model of PDX assessed as reduction tumor volume at 3 mg/kg, ip daily for 14 days by limiting dilation analysis; assay type: functional, organism-based; conditions: time 14.0 day; method in brief: as §6
Breast cancer cell line [25] = assay: Antitumor activity against human reimplanted CRCM494 negative breast cancer cells orthotopically xenografted in NSG mouse model of PDX assessed as reduction tumor volume at 3 mg/kg, ip daily for 14 days by limiting dilation analysis; assay type: functional, organism-based; conditions: time 14.0 day; method in brief: as §6

In the case of `CC[C@@H](C(=O)[C@@H](C)[C@@H](O)[C@H](C)[C@@H]1O[C@@H]([C@@H](CC)C(=O)O)CC[C@@H]1C)[C@H]1O[C@]2(C=C[C@@H](O)[C@]3(CC[C@@](C)([C@H]4CC[C@](O)(CC)[C@H](C)O4)O3)O2)[C@H](C)C[C@@H]1C` [SALINOMYCIN], the Activity (SUM-159-PT [1]) is reported as “Active”, the Activity (SUM-159-PT [2]) is reported as “Active” and the Activity [3] is reported as -0.19. It also gave an Activity [4] of -0.07, an Activity (SUM-159-PT [5]) of -0.14 and an Activity (SUM149PT) of -0.06. The Activity (MDA-MB-436) was -0.12, the “fold change (FC)” value (SUM-159-PT [6]) was 2.4 and the “fold change (FC)” value (SUM-159-PT [7]) was 5.4. For the same molecule, the Activity (SUM-159-PT [8]) was “Active”, the Activity (SUM-159-PT [9]) was “Active” and the Activity (SUM-159-PT [10]) was “inactive”. The Activity (SUM-159-PT [11]) was “Active”, the “fold change (FC)” value (SUM-159-PT [12]) was 2 and the “fold change (FC)” value (SUM-159-PT [13]) was 4. For the same molecule, the Activity (Breast cancer cell line [14]) was “inactive”, the Activity (Breast cancer cell line [15]) was “inactive” and the Activity (Breast cancer cell line [16]) was “inactive”. The Activity (Breast cancer cell line [17]) was “Active”, the Activity (Breast cancer cell line [18]) was “Active” and the Activity (Breast cancer cell line [19]) was “Active”. For the same molecule, the “fold change (FC)” value (Breast cancer cell line [20]) was 2, the “fold change (FC)” value (Breast cancer cell line [21]) was 2 and the “fold change (FC)” value (Breast cancer cell line [22]) was 2. For the same molecule, the Activity (Breast cancer cell line [23]) was “Active”, the Activity (Breast cancer cell line [24]) was “Active” and the Activity (Breast cancer cell line [25]) was “Active”.
